The target of data set [1] is T1, Cannabinoid receptor 1 (Homo sapiens, UniProt P21554). Description: Agonist activity at human CB1 receptor expressed in Sf9 cells by GTP-europium binding assay. The procedure, abridged:
(§1)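 Membranes were from Sf9 insect cells cotransfected with CB1 or CB2 plus Gαi3 (Bmax 1.7 pmol/mL). Compound (0.01 nM–10 µM, 1% DMSO final) was added to buffer with Hepes, BSA, 10 mM MgCl2, 150 mM NaCl, 5 µM GDP, 10 nM GTP-europium, saponin and membranes (CB1 4.5 µg/well, CB2 14 µg/well). 100% efficacy was set by 3 µM reference agonist.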

In data set [2] the target is T2, Cannabinoid receptor 2 (Homo sapiens, UniProt P34972). In words: Agonist activity at human recombinant CB2 receptor expressed in Sf9 cells by GTP-europium binding assay. The procedure, abridged:
as §1

Data set [3] addresses T1, Cannabinoid receptor 1. In words: Agonist activity at human recombinant CB1 receptor expressed in Sf9 cells by GTP-europium binding assay relative to CP-55940. The procedure, abridged: (§2)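 Membranes were from Sf9 insect cells cotransfected with CB1 or CB2 plus Gαi3 (Bmax 1.7 pmol/mL). Compound (0.01 nM–10 µM, 1% DMSO final) was added to buffer with Hepes, BSA, 10 mM MgCl2, 150 mM NaCl, 5 µM GDP, 10 nM GTP-europium, saponin and membranes (CB1 4.5 µg/well, CB2 14 µg/well). Incubation was 45 min at room temperature, then filtration and washing, with fluorescence read at 615 nm. 100% efficacy was set by 3 µM reference agonist.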

The target in data set [4] is T2, Cannabinoid receptor 2. Description: Agonist activity at human recombinant CB2 receptor expressed in Sf9 cells by GTP-europium binding assay relative to CP-55940. The procedure, abridged:
as §2

In data set [5] the target is T1, Cannabinoid receptor 1. In words: Agonist activity at human recombinant CB1 receptor expressed in CHO-K1 cells assessed as inhibition of forskolin-stimulated intracellular cAMP level. Format: functional, cell-based. The method, boiled down:
(§3)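 CHO-K1 cells stably expressing human or rat CB1 or CB2 were used. Compounds were diluted from DMSO into HBSS/HEPES/BSA buffer containing 60 µM forskolin, then combined with 5000 cells/well plus Alexa647 anti-cAMP antibody, 1 h at room temperature. A biotinylated-cAMP detection mix was added for another 1 h.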
In general terms: cAMP levels reflect the balance of adenylyl cyclase and phosphodiesterase activity.

In data set [6] the target is T2, Cannabinoid receptor 2. Description: Agonist activity at human recombinant CB2 receptor expressed in CHO-K1 cells assessed as inhibition of forskolin-stimulated intracellular cAMP level. In kind it is functional, cell-based. The method, boiled down:
as §3

Data set [7] addresses T1, Cannabinoid receptor 1. In words: Agonist activity at human recombinant CB1 receptor expressed in CHO-K1 cells assessed as inhibition of forskolin-stimulated intracellular cAMP level relative to CP-55940. In kind it is functional, cell-based. The method, boiled down: (§4)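 CHO-K1 cells stably expressing human or rat CB1 or CB2 were used. Compounds were diluted from DMSO into HBSS/HEPES/BSA buffer containing 60 µM forskolin, then combined with 5000 cells/well plus Alexa647 anti-cAMP antibody, 1 h at room temperature. A biotinylated-cAMP detection mix was added for another 1 h. Emission at 665 nm gave concentration-response curves and EC50; Emax is expressed as a percentage of the reference agonist maximum.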

Data set [8] addresses T2, Cannabinoid receptor 2. Description: Agonist activity at human recombinant CB2 receptor expressed in CHO-K1 cells assessed as inhibition of forskolin-stimulated intracellular cAMP level relative to CP-55940. In kind it is functional, cell-based. The procedure, abridged: as §4
Data set [9] addresses Cannabinoid receptor 1 (Rattus norvegicus, UniProt P20272). Description: Agonist activity at rat recombinant CB1 receptor expressed in CHO-K1 cells assessed as inhibition of forskolin-stimulated intracellular cAMP level. Format: functional, cell-based. The method, boiled down: as §3
The target in data set [10] is T3, Cannabinoid receptor 2 (Rattus norvegicus, UniProt Q9QZN9).
T3 sequence (Q9QZN9 whole entry): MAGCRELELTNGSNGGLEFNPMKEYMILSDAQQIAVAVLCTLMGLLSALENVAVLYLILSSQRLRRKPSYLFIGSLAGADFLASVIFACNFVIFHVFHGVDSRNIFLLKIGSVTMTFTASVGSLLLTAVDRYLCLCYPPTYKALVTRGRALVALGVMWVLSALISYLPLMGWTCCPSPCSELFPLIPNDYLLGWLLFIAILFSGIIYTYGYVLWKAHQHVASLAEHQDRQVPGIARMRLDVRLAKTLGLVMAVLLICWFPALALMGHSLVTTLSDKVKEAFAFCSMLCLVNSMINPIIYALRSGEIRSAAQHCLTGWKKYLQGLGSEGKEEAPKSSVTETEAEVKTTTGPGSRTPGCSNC
Description: Agonist activity at rat recombinant CB2 receptor expressed in CHO-K1 cells assessed as inhibition of forskolin-stimulated intracellular cAMP level. Format: functional, cell-based. The method, boiled down: as §4

For data set [11], the target named is Cannabinoid receptor 1 (Rattus norvegicus) (UniProt P20272). Description: Agonist activity at rat recombinant CB1 receptor expressed in CHO-K1 cells assessed as inhibition of forskolin-stimulated intracellular cAMP level relative to CP-55940. Format: functional, cell-based. The procedure, abridged: as §4
Data set [12] has as its target T4, Cannabinoid receptor 2 (Rattus norvegicus) (UniProt Q9QZN9).
T4 sequence (whole entry): T3 sequence (Q9QZN9 whole entry)
In words: Agonist activity at rat recombinant CB2 receptor expressed in CHO-K1 cells assessed as inhibition of forskolin-stimulated intracellular cAMP level relative to CP-55940. In kind it is functional, cell-based. The method, boiled down:
as §4

Data set [13] in a line: Metabolic stability in human liver microsomes. In kind it is ADME, Microsome. The following applies: read-out: Stability.
A short description of data set [14]: Metabolic stability in rat liver microsomes. Format: ADME, Microsome. Particulars: read-out: Stability.

Cannabinoid receptor 1 (Rattus norvegicus, UniProt P20272), sequence (P20272 whole entry): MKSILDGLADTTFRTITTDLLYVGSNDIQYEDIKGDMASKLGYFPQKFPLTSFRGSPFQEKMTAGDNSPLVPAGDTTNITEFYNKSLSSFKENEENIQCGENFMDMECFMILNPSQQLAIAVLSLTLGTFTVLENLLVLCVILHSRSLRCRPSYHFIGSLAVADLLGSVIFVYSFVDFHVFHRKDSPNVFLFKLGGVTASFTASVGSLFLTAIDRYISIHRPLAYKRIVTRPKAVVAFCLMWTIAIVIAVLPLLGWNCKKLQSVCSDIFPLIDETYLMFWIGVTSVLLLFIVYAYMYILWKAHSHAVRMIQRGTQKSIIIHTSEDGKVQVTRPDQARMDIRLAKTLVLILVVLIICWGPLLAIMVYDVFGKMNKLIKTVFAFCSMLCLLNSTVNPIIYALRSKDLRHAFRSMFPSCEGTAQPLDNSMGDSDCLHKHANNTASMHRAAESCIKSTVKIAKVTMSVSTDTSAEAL
Cannabinoid receptor 1 (Rattus norvegicus), sequence (P20272 whole entry): as above
T1 sequence (P21554 whole entry): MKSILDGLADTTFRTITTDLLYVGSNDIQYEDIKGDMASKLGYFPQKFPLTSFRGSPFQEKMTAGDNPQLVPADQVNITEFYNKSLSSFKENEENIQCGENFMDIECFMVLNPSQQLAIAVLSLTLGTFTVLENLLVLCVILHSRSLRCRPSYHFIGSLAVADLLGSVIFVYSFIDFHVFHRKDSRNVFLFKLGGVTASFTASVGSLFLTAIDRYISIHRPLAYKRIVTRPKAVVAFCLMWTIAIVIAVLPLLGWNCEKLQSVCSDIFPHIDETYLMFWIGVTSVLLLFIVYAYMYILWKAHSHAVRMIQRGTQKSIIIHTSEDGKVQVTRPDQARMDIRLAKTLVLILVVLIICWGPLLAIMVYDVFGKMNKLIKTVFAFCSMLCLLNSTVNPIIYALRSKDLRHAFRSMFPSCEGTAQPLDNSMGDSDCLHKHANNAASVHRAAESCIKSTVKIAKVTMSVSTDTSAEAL
T2 sequence (P34972 whole entry): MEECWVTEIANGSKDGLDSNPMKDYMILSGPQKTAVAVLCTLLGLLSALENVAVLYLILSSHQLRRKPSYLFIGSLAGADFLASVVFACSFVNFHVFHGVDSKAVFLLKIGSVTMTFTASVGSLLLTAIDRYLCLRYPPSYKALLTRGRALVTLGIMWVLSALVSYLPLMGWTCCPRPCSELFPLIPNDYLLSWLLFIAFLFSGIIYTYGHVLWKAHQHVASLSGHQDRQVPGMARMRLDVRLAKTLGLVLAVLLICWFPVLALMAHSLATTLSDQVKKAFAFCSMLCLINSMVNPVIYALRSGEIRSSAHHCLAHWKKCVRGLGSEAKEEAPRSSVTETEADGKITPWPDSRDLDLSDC

One may read the EC50 as the concentration that produces a half-maximal response. As usually defined, the Emax is the greatest response seen or fitted, relative to the assay's reference. For the compound `CC(C)(C)c1ncc(OCCCc2nc(-c3ccc(F)cc3Cl)no2)cn1`, the EC50 at Cannabinoid receptor 1 [1] is 610 nM; on Cannabinoid receptor 2 [2], 4.9 nM; at Cannabinoid receptor 1 [5], 1500 nM; on Cannabinoid receptor 2 [6], 24 nM; at Cannabinoid receptor 1 [9], 540 nM; at Cannabinoid receptor 2 [10] it was 16 nM. Also, the Emax on Cannabinoid receptor 1 [3] came to 99%; on Cannabinoid receptor 2 [4], 110%; on Cannabinoid receptor 1 [7], 63%; at Cannabinoid receptor 2 [8], 91%; in data set [11] it was 86%; in data set [12], 100%.
Regarding `O=C(CCc1nc(-c2ccc(F)cc2Cl)no1)Nc1cnc2ccc(Cl)cc2c1`, the EC50 was found to be 0.9 nM on Cannabinoid receptor 1 [1]; 1400 nM at Cannabinoid receptor 2 [2]; 710 nM on Cannabinoid receptor 1 [5]; 0.5 nM on Cannabinoid receptor 2 [6]; 130 nM on Cannabinoid receptor 1 [9]; 11 nM at Cannabinoid receptor 2 [10]. In addition, the Emax stood at 82% at Cannabinoid receptor 1 [3]; 110% on Cannabinoid receptor 2 [4]; 57% at Cannabinoid receptor 1 [7]; 99% on Cannabinoid receptor 2 [8]; 99% in data set [11]; 97% in data set [12]. The microsomal CLint in data set [13] and in [14] was below 100 µL/min/mg each time.
Take `CCn1c2ccccc2c2cc(NC(=O)CCc3nc(C4CCOCC4)no3)ccc21`: the EC50 on Cannabinoid receptor 1 [1] is above 10000 nM; at Cannabinoid receptor 2 [2] it was 42 nM; at Cannabinoid receptor 1 [5], above 1000 nM; at Cannabinoid receptor 2 [6] it was 2.4 nM; at Cannabinoid receptor 1 [9], 150 nM; at Cannabinoid receptor 2 [10], 0.38 nM. Also, the Emax on Cannabinoid receptor 2 [4] was 94%; at Cannabinoid receptor 1 [7] it was 23%; at Cannabinoid receptor 2 [8] it was 98%; in data set [11], 110%; in [12], 100%.
With `CC(C)(C)c1ncc(NC(=O)CCc2nc(-c3ccc(F)cc3Cl)no2)cn1`, the 50% effective concentration (EC50) at Cannabinoid receptor 1 [1] is above 10000 nM; at Cannabinoid receptor 2 [2], 5.4 nM; at Cannabinoid receptor 1 [5], above 1000 nM; on Cannabinoid receptor 2 [6], 2.9 nM; on Cannabinoid receptor 1 [9], 570 nM; at Cannabinoid receptor 2 [10] it was 1.3 nM. Also, the maximal effect (Emax) is 91% at Cannabinoid receptor 2 [4], 97% at Cannabinoid receptor 2 [8], 67% in data set [11] and 99% in data set [12].
Regarding `CCn1c2ccccc2c2cc(NC(=O)CCc3nc(-c4ccc(F)cc4)no3)ccc21`, the EC50 at Cannabinoid receptor 1 [1] was found to be 1200 nM; at Cannabinoid receptor 2 [2], 9.8 nM; on Cannabinoid receptor 1 [5] it was 330 nM; at Cannabinoid receptor 2 [6], 4.8 nM; at Cannabinoid receptor 1 [9], 650 nM; at Cannabinoid receptor 2 [10], 3.2 nM. The Emax on Cannabinoid receptor 1 [3] amounted to 55%; at Cannabinoid receptor 2 [4], 95%; at Cannabinoid receptor 1 [7], 24%; at Cannabinoid receptor 2 [8] it was 95%; in [11] it was 65%; in [12], 90%.
For `CC(C)(C)c1cc(NC(=O)CCc2nc(-c3ccc(F)cc3Cl)no2)no1`, the EC50 on Cannabinoid receptor 1 [1] is 1600 nM; at Cannabinoid receptor 2 [2], 0.2 nM; at Cannabinoid receptor 1 [5], above 1000 nM; on Cannabinoid receptor 2 [6], 0.7 nM; on Cannabinoid receptor 1 [9], 170 nM; on Cannabinoid receptor 2 [10], 0.4 nM. Further, the maximal effect (Emax) at Cannabinoid receptor 1 [3] is 103%; on Cannabinoid receptor 2 [4] it was 120%; on Cannabinoid receptor 1 [7], 48%; on Cannabinoid receptor 2 [8] it was 96%; in [11] it was 110%; in data set [12], 100%.
In the case of `Fc1ccc(-c2noc(CCCOc3cnc4ccc(Cl)cc4c3)n2)c(Cl)c1`, the EC50 at Cannabinoid receptor 1 [1] worked out at 1100 nM; on Cannabinoid receptor 2 [2], 7.2 nM; on Cannabinoid receptor 1 [5], 990 nM; at Cannabinoid receptor 2 [6], 3.6 nM; at Cannabinoid receptor 1 [9], 83 nM; at Cannabinoid receptor 2 [10], 5.1 nM. The Emax at Cannabinoid receptor 1 [3] was 92%; on Cannabinoid receptor 2 [4], 110%; at Cannabinoid receptor 1 [7] it was 48%; at Cannabinoid receptor 2 [8] it was 99%; in data set [11], 98%; in data set [12] it was 99%.

Source of the values: ChEMBL document CHEMBL1156631 (J Med Chem, 2008).
